Measured values of several laboratories.
Each line is one published result; the experiments were not run side by side.
Cell line: MOLM-13
Read-out: cell growth or viability

With `COc1cc(-c2ncn(/C=C\C(=O)OC(C)C)n2)cc(C(F)(F)F)c1` the IC50 was 0.015 µM (72 h).
`C#CCN(C)Cc1ccccc1` has an EC50 of greater than 2 µM (resazurin; 96 h).
The IC50 of `CC(C)C[C@H](NC(=O)[C@H](Cc1ccccc1)NC(=O)c1cnccn1)B(O)O` is reported as 0.0045 µM (ATP luminescence).
With `N[C@@H](CC(=O)N1CCN(C(c2ccc(F)cc2)c2ccc(F)cc2)CC1)C(=O)N1Cc2ccccc2C1` the IC50 was 2.03 µM (ATP luminescence; 48 h).
The EC50 of `N[C@H]1CC[C@H](N[C@@H]2C[C@H]2c2ccccc2)CC1` is reported as 0.00021 µM (resazurin; 96 h).
For `COc1cc(F)ccc1-c1cc(Nc2cc(CS(C)(=N)=O)ccn2)ncc1F` (stereo not drawn), the GI50 was 0.0938 µM (24 h).
The IC50 of `COc1cc(Nc2nccc(-c3cnn4nc(OC)ccc34)n2)cc(C(F)(F)F)c1` is reported as 0.15 µM (ATP luminescence).
With `CCCON(Cc1ccc(C(=O)NO)cc1)C(=O)Nc1ccccc1` the IC50 was 0.239 µM (ATP luminescence; 72 h).
`Cc1cc2c(cc1N1C(=O)c3cccc4c(CCCO)ccc(c34)C1=O)n(C)c(=O)n2C` (racemic) gave a GI50 of 1.06 µM (resazurin).
`Nc1nc(Nc2ccc3c(c2)CC[C@@H](N2CCCC2)CC3)nn1-c1cc2c(nn1)-c1ccccc1CCC2` gave an IC50 of 0.167 µM (trypan blue; 72 h).
With `CCCCN(Cc1ccc(C(=O)NO)cc1)C(=O)Nc1ccccc1` the IC50 was 0.22 µM (ATP luminescence; 72 h).
For `O=C(O)c1ccc(CN2CCC(CN[C@@H]3C[C@H]3c3ccccc3)CC2)cc1`, the EC50 was 0.0402 µM (resazurin; 96 h).
`COc1cc2nccc(Oc3ccc(NC(=O)C4(C(=O)Nc5ccc(F)cc5)CC4)cc3)c2cc1OC` has an IC50 of 0.01 µM (trypan blue; 72 h).
`NNCCc1ccccc1` gave an EC50 of greater than 2 µM (resazurin; 96 h).
`CC[C@@H](C)[C@H](N)C(=O)N1Cc2ccccc2C1` gave an IC50 of 1.86 µM (ATP luminescence; 48 h).
